Results on one molecule are retold here after publication PMC2141641 (The Journal of Cell Biology, 1997).

Test [1] has as its system CD36–GST fusion protein FP298-439. Further details: species or system human. As to conditions: 125I–TSP-1 20 μg/ml; equal to binding in the presence of 5 mM EDTA; n = 5. A digest of the protocol: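 GST–CD36 fusion protein was coated overnight at 4°C at 10 μg/ml in carbonate buffer, pH 9.8 (200–280 ng/well). Wells were washed with TBS-T and blocked with TBS-T/0.5% BSA. 125I–TSP-1 (20 μg/ml; 0.5–1 mCi/mg) in TBS-T was incubated 2 h at 22°C. Wells were washed and bound counts measured by gamma counting. 5 mM EDTA defined nonspecific binding.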

Test [2] relates to Bovine adrenal capillary endothelial cells (BCECs). As to the kind of experiment: Endothelial cell migration assay, BCECs. The format is cell-based. The conditions noted are these: TSP-1 2 nM; fusion protein preincubated 2 h at 4°C; migration 4 h at 37°C. A digest of the protocol: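 Bovine adrenal capillary cells (DME, 10% donor calf serum, 1% endothelial mitogen; passage 15) were starved overnight in DME/0.1% BSA. 3 × 10^4 cells/well were attached 2 h at 37°C to a gelatinized membrane in an inverted Boyden chamber, then reinverted. GST–CD36 fusion proteins were preincubated with 2 nM TSP-1, warmed to room temperature, and added to the top wells. Migration to bFGF ran 4 h at 37°C. Migrated cells/10 high-power fields counted; normalized to bFGF minus background.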

For test [3], the system named is TSP-1. The conditions noted are these: ref Pearce et al., 1995; cited from earlier work.

B1: FP298-439: control fusion protein unable to bind TSP-1 spanning CD36 amino acids 298–439 (protein)
chain: KAFASPVENPDNYCFCTEKIISKNCTSYGVLDISKCKEGRPVYISLPHFLYASPDVSEPIDGLNPNEEEHRTYLDIEPITGFTLQFAKRLQVNLLVKPSEKIQVLKNLKRNYIVPILWLNETGTIGDEKANMFRSQVTGKIN
modifications: left off: GST, end not stated, kept
For B1, the “TSP-1 binding to immobilized fusion protein (in words)” value in test [1] is “only background binding”. In addition, the “block of TSP-1 inhibition of bFGF-induced migration” value in test [2] was “ineffective”. Moreover, the “binding of fusion protein to TSP-1” value in test [3] is given as “unable to bind TSP-1”.
